Assay results taken from ChEMBL document CHEMBL1649165, “Activity profile in vitro of micafungin against Spanish clinical isolates of common and emerging species of yeasts and molds” (2009).
Converted amounts (≈) assume the structure as drawn. *1 amine or outer side, *2 acyl side, *3 side chain or, on linkers, in order; H or OH if unused. Where a SMILES comes first, the peptide text is derived from it. Bridges are numbered along the chain shown (N, C = ends). [ ]: non-standard residue; d: D form. The star is where a group is joined. pTerphenylCO(4''-OnC5H11) = CCCCCOc1ccc(-c2ccc(-c3ccc(C(=O)*)cc3)cc2)cc1; Orn(4R-OH,5R-OH) = O=C([C@H](C[C@@H](O)[C@@H](O)N[*:3])N[*:1])[*:2]; hTyr(3S-OH,4S-OH) = N[C@H](C(=O)O)[C@H](O)[C@@H](O)c1ccc(O)cc1; Pro(3S-OH,4S-Me) = C[C@H]1CN[C@H](C(=O)O)[C@H]1O; Hyp = O=C(O)[C@@H]1C[C@@H](O)CN1

Columns and labels:
Assay type in all cases: functional
Aspergillus ochraceus = assay: Antimicrobial activity against Aspergillus ochraceus by broth microdilution method
How it was run: (§1)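 Clinical mould isolates, tested by broth microdilution using the AFST-EUCAST reference method for filamentous fungi. For echinocandins, the endpoint was the minimum effective concentration: the lowest drug concentration giving aberrant hyphal growth, read with an inverted microscope.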

[1] = system: Cladophialophora bantiana; assay: Antimicrobial activity against Cladophialophora bantiana by broth microdilution method; how it was run: as §1
Rhizopus arrhizus = assay: Antimicrobial activity against Rhizopus oryzae by broth microdilution method
How it was run: (§2)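 Filamentous fungus clinical isolates tested by the AFST-EUCAST reference broth microdilution method for moulds. For echinocandins, the endpoint was the minimum effective concentration: the lowest drug concentration giving aberrant hyphal growth, read with an inverted microscope.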

Trichosporon ovoides = assay: Antimicrobial activity against Trichosporon ovoides by broth microdilution method
How it was run: (§3)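 Nonfermentative yeast clinical isolates (Rhodotorula, Trichosporon) tested by broth microdilution. The EUCAST yeast recommendations were followed strictly, with one minor modification to improve growth. MIC was read as the endpoint.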

Aspergillus terreus = assay: Antimicrobial activity against Aspergillus terreus by broth microdilution method; how it was run: as §1
Trichosporon = assay: Antimicrobial activity against Trichosporon spp. by broth microdilution method; how it was run: as §3
Mucor = assay: Antimicrobial activity against Mucor spp.by broth microdilution method; how it was run: as §2
Paecilomyces variotii = assay: Antimicrobial activity against Paecilomyces variotii by broth microdilution method; how it was run: as §2
Trichosporon inkin = assay: Antimicrobial activity against Trichosporon inkin by broth microdilution method; how it was run: as §3
Aspergillus versicolor = assay: Antimicrobial activity against Aspergillus versicolor by broth microdilution method; how it was run: as §1
Alternaria alternata = assay: Antimicrobial activity against Alternaria alternata by broth microdilution method; how it was run: as §1
Candida albicans = assay: Antimicrobial activity against Candida albicans by broth microdilution method
How it was run: (§4)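 Clinical isolates from human patients, tested by broth microdilution using the AFST-EUCAST reference procedure for fermentative yeasts. The MIC was read per that reference method.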

Trichosporon asahii = assay: Antimicrobial activity against Trichosporon asahii by broth microdilution method; how it was run: as §3
Rhodotorula glutinis = assay: Antimicrobial activity against Rhodotorula glutinis by broth microdilution method; how it was run: as §3
Aspergillus flavus = assay: Antimicrobial activity against Aspergillus flavus by broth microdilution method; how it was run: as §1
[Candida] inconspicua = Antimicrobial activity against Candida inconspicua by broth microdilution method; details: Pichia inconspicua; how it was run: as §4
Wickerhamomyces anomalus = assay: Antimicrobial activity against Candida pelliculosa by broth microdilution method; details: Hansenula anomala; how it was run: as §4
Fusarium solani = assay: Antimicrobial activity against Fusarium solani by broth microdilution method; how it was run: as §2
Trichosporon jirovecii = assay: Antimicrobial activity against Trichosporon jirovecii by broth microdilution method; details: Cutaneotrichosporon jirovecii; how it was run: as §3
Candida orthopsilosis = assay: Antimicrobial activity against Candida orthopsilosis by broth microdilution method; details: Lodderomyces orthopsilosis; how it was run: as §4
Nakaseomyces glabratus = assay: Antimicrobial activity against Candida glabrata by broth microdilution method; how it was run: as §4
Diutina rugosa = assay: Antimicrobial activity against Candida rugosa by broth microdilution method; how it was run: as §4
Rhodotorula mucilaginosa = assay: Antimicrobial activity against Rhodotorula mucilaginosa by broth microdilution method; how it was run: as §3
Aspergillus glaucus = assay: Antimicrobial activity against Aspergillus glaucus by broth microdilution method; how it was run: as §1
Pichia norvegensis = assay: Antimicrobial activity against Candida norvegensis by broth microdilution method; how it was run: as §4
Lomentospora prolificans = assay: Antimicrobial activity against Scedosporium prolificans by broth microdilution method; how it was run: as §2
Coprinellus domesticus = assay: Antimicrobial activity against Hormographiella verticillata by broth microdilution method; how it was run: as §2
Scedosporium apiospermum = assay: Antimicrobial activity against Scedosporium apiospermum by broth microdilution method; how it was run: as §2
Aspergillus fumigatus = assay: Antimicrobial activity against Aspergillus fumigatus by broth microdilution method; how it was run: as §1
Clavispora lusitaniae = assay: Antimicrobial activity against Candida lusitaniae by broth microdilution method; how it was run: as §4
Candida metapsilosis = assay: Antimicrobial activity against Candida metapsilosis by broth microdilution method; details: Lodderomyces metapsilosis; how it was run: as §4
Geotrichum candidum = assay: Antimicrobial activity against Galactomyces geotrichum by broth microdilution method
[2] = system: Scopulariopsis brevicaulis; assay: Antimicrobial activity against Scopulariopsis brevicaulis by broth microdilution method; how it was run: as §2
Phialemonium curvatum = assay: Antimicrobial activity against Phialemonium curvatum by broth microdilution method; details: Thyridium curvatum; how it was run: as §2
Aspergillus nidulans = assay: Antimicrobial activity against Aspergillus nidulans by broth microdilution method; how it was run: as §1
Magnusiomyces capitatus = assay: Antimicrobial activity against Dipodascus capitatus by broth microdilution method
Lecythophora hoffmannii = assay: Antimicrobial activity against Lecythophora hoffmannii by broth microdilution method; details: Coniochaeta hoffmannii; how it was run: as §2
Fusarium equiseti = assay: Antimicrobial activity against Fusarium equiseti by broth microdilution method; how it was run: as §1
Pichia kudriavzevii = assay: Antimicrobial activity against Candida krusei by broth microdilution method; how it was run: as §4
[3] = system: Cunninghamella bertholletiae; assay: Antimicrobial activity against Cunninghamella bertholletiae by broth microdilution method; how it was run: as §1
Ustilago = assay: Antimicrobial activity against Ustilago spp by broth microdilution method

CCCCCOc1ccc(-c2ccc(-c3ccc(C(=O)N[C@H]4C[C@@H](O)[C@@H](O)NC(=O)[C@@H]5[C@@H](O)[C@@H](C)CN5C(=O)[C@H]([C@@H](C)O)NC(=O)[C@H]([C@H](O)[C@@H](O)c5ccc(O)cc5)NC(=O)[C@@H]5C[C@@H](O)CN5C(=O)[C@H]([C@@H](C)O)NC4=O)cc3)cc2)cc1 [ANIDULAFUNGIN] ({pTerphenylCO(4''-OnC5H11)}-[Orn(4R-OH,5R-OH)]T[Hyp][hTyr(3S-OH,4S-OH)]T[Pro(3S-OH,4S-Me)]; lactam 1-C)
MIC50 (Aspergillus ochraceus): 0.06 µg/mL (≈ 0.0526 µM) | MIC90 (Aspergillus ochraceus): 0.25 µg/mL (≈ 0.219 µM) | MIC50 [1]: 0.03 µg/mL (≈ 0.0263 µM) | MIC90 [1]: 0.06 µg/mL (≈ 0.0526 µM) | MIC50 (Rhizopus arrhizus): > 16 µg/mL | MIC90 (Rhizopus arrhizus): > 16 µg/mL | MIC50 (Trichosporon ovoides): > 16 µg/mL | MIC90 (Trichosporon ovoides): > 16 µg/mL | MIC50 (Aspergillus terreus): 0.03 µg/mL (≈ 0.0263 µM) | MIC90 (Aspergillus terreus): 0.03 µg/mL (≈ 0.0263 µM) | MIC50 (Trichosporon): > 16 µg/mL | MIC90 (Trichosporon): > 16 µg/mL | MIC50 (Mucor): > 16 µg/mL | MIC90 (Mucor): > 16 µg/mL | MIC50 (Paecilomyces variotii): 0.03 µg/mL (≈ 0.0263 µM) | MIC90 (Paecilomyces variotii): 0.03 µg/mL (≈ 0.0263 µM) | MIC50 (Trichosporon inkin): > 16 µg/mL | MIC90 (Trichosporon inkin): > 16 µg/mL | MIC50 (Aspergillus versicolor): 0.03 µg/mL (≈ 0.0263 µM) | MIC90 (Aspergillus versicolor): 0.03 µg/mL (≈ 0.0263 µM) | MIC50 (Alternaria alternata): 0.06 µg/mL (≈ 0.0526 µM) | MIC90 (Alternaria alternata): > 16 µg/mL | MIC50 (Candida albicans): 0.03 µg/mL (≈ 0.0263 µM) | MIC90 (Candida albicans): 0.03 µg/mL (≈ 0.0263 µM) | MIC50 (Trichosporon asahii): > 16 µg/mL | MIC90 (Trichosporon asahii): > 16 µg/mL | MIC50 (Rhodotorula glutinis): > 16 µg/mL | MIC90 (Rhodotorula glutinis): > 16 µg/mL | MIC50 (Aspergillus flavus): > 16 µg/mL | MIC90 (Aspergillus flavus): > 16 µg/mL | MIC50 ([Candida] inconspicua): 0.06 µg/mL (≈ 0.0526 µM) | MIC90 ([Candida] inconspicua): 0.25 µg/mL (≈ 0.219 µM) | MIC50 (Wickerhamomyces anomalus): 0.06 µg/mL (≈ 0.0526 µM) | MIC90 (Wickerhamomyces anomalus): 0.25 µg/mL (≈ 0.219 µM) | MIC50 (Fusarium solani): > 16 µg/mL | MIC90 (Fusarium solani): > 16 µg/mL | MIC50 (Trichosporon jirovecii): > 16 µg/mL | MIC90 (Trichosporon jirovecii): > 16 µg/mL | MIC50 (Candida orthopsilosis): 0.06 µg/mL (≈ 0.0526 µM) | MIC90 (Candida orthopsilosis): 0.25 µg/mL (≈ 0.219 µM) | MIC50 (Nakaseomyces glabratus): 0.03 µg/mL (≈ 0.0263 µM) | MIC90 (Nakaseomyces glabratus): 0.03 µg/mL (≈ 0.0263 µM) | MIC50 (Diutina rugosa): 0.06 µg/mL (≈ 0.0526 µM) | MIC90 (Diutina rugosa): 0.25 µg/mL (≈ 0.219 µM) | MIC50 (Rhodotorula mucilaginosa): > 16 µg/mL | MIC90 (Rhodotorula mucilaginosa): > 16 µg/mL | MIC50 (Aspergillus glaucus): 0.06 µg/mL (≈ 0.0526 µM) | MIC90 (Aspergillus glaucus): 0.25 µg/mL (≈ 0.219 µM) | MIC50 (Pichia norvegensis): 0.06 µg/mL (≈ 0.0526 µM) | MIC90 (Pichia norvegensis): 0.25 µg/mL (≈ 0.219 µM) | MIC50 (Lomentospora prolificans): 4 µg/mL (≈ 3.51 µM) | MIC90 (Lomentospora prolificans): > 16 µg/mL | MIC50 (Coprinellus domesticus): > 16 µg/mL | MIC90 (Coprinellus domesticus): > 16 µg/mL | MIC50 (Scedosporium apiospermum): 0.5 µg/mL (≈ 0.438 µM) | MIC90 (Scedosporium apiospermum): 4 µg/mL (≈ 3.51 µM) | MIC50 (Aspergillus fumigatus): 0.03 µg/mL (≈ 0.0263 µM) | MIC90 (Aspergillus fumigatus): 0.03 µg/mL (≈ 0.0263 µM) | MIC50 (Clavispora lusitaniae): 0.03 µg/mL (≈ 0.0263 µM) | MIC90 (Clavispora lusitaniae): 0.12 µg/mL (≈ 0.105 µM) | MIC50 (Candida metapsilosis): 0.06 µg/mL (≈ 0.0526 µM) | MIC90 (Candida metapsilosis): 0.25 µg/mL (≈ 0.219 µM) | MIC50 (Geotrichum candidum): > 16 µg/mL | MIC90 (Geotrichum candidum): > 16 µg/mL | MIC50 [2]: > 16 µg/mL | MIC90 [2]: > 16 µg/mL | MIC50 (Phialemonium curvatum): > 16 µg/mL | MIC90 (Phialemonium curvatum): > 16 µg/mL | MIC50 (Aspergillus nidulans): 0.03 µg/mL (≈ 0.0263 µM) | MIC90 (Aspergillus nidulans): 0.25 µg/mL (≈ 0.219 µM) | MIC50 (Magnusiomyces capitatus): 2 µg/mL (≈ 1.75 µM) | MIC90 (Magnusiomyces capitatus): 4 µg/mL (≈ 3.51 µM) | MIC50 (Lecythophora hoffmannii): 0.03 µg/mL (≈ 0.0263 µM) | MIC90 (Lecythophora hoffmannii): 0.06 µg/mL (≈ 0.0526 µM) | MIC50 (Fusarium equiseti): > 16 µg/mL | MIC90 (Fusarium equiseti): > 16 µg/mL | MIC50 (Pichia kudriavzevii): 0.03 µg/mL (≈ 0.0263 µM) | MIC90 (Pichia kudriavzevii): 0.06 µg/mL (≈ 0.0526 µM) | MIC50 [3]: > 16 µg/mL | MIC90 [3]: > 16 µg/mL | MIC50 (Ustilago): > 16 µg/mL | MIC90 (Ustilago): > 16 µg/mL
